This is an account of results in publication PMC4819696 (Febs Letters, 2016).

“Also recorded” adds a separate entry of the source. *: point of attachment. Biotin = O=C1N[C@H]2[C@H](CS[C@H]2CCCCC(=O)*)N1

One assay addresses T1, full‐length syntenin (Homo sapiens, UniProt O00560).
T1 sequence (O00560 1-298): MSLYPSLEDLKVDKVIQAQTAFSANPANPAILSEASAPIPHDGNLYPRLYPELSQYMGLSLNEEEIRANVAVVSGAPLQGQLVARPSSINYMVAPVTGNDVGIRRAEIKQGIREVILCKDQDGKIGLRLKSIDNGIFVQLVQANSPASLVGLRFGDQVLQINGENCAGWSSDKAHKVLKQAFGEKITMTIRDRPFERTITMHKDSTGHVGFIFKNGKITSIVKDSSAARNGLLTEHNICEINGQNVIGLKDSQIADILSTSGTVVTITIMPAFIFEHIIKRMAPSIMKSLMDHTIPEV
The experiment in a line: Surface plasmon resonance. Format: binding. As to conditions: used as reference channel; 10 mM HEPES, 150 mM NaCl, 0.005% Tween20, pH 7.4. In general terms: In SPR one partner is held on a chip, and binding of the other changes the refractive index at the surface.

A further assay deals with syntenin PDZ1‐2. The experiment in a line: Clonal phage ELISA against PDZ1‐2. It is filed as binding. The settings on record: clonal ELISA against the baits PDZ1, PDZ2 or PDZ1‐2. The essentials:
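Syntenin PDZ1‑2 (107–275), PDZ1 (107–199) and PDZ2 (198–275) were expressed in E. coli ER2566 and purified by nickel affinity. Clones came from five rounds of selection of M13 gene‑8 libraries (random C‑terminal heptamers or internal dodecamers) on immobilized PDZ1‑2, with PBS/0.05% Tween 20 washes. Clones binding PDZ1‑2 but not control GST were sequenced, then each was tested by phage ELISA against immobilized PDZ1‑2, PDZ1 and PDZ2.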
On the technique in general: An ELISA detects its analyte on a solid surface through an enzyme-linked reagent.

A further assay concerns syntenin. Put plainly: Co-immunoprecipitation of endogenous nectin-1 and syntenin in MCF‐7 cells. It is filed as cell-based. The settings on record: IP with nectin‐1 specific antibody, immunoblot with anti‐syntenin antibody. (In general: A western blot detects proteins with antibodies after separation by electrophoresis.)
Assay [1] addresses T2, full-length syntenin (SPR analyte) (UniProt O00560 1-298).
T2 sequence (looked up): T1 sequence (O00560 1-298)
Put plainly: SPR.

A further assay concerns C‐terminus of nectin‐1. Format: binding. As to conditions: bait C‐terminus of nectin‐1. The essentials:
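Bait was transformed into MaV203 yeast, followed by 100 μg human fetal brain cDNA library in pEXP‑AD502. About 5 × 10^5 transformants were plated on medium lacking Trp/Leu/His with 20 mM 3‑amino‑1,2,4‑triazole, 30 °C, 5 days. Positives were checked on uracil and β‑galactosidase reporters, PCR‑amplified and retested in fresh bait yeast. Multi‑product colonies were discarded. Inserts were sequenced and in‑frame GAL4AD clones kept.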

The test system of a further assay is nectin‐1. Format: cell-based. As to conditions: freshly plated MCF‐7 cells, fibronectin-coated coverslips, 5 h.

As for “Biot‐RMRKKDEGSYDLGERKPSSAAYQKAPTKEFpYA‐COOH”, the “binding to syntenin by SPR (in words)” value on full‐length syntenin is “nonbinding”. Consider SHWTIDI, for which the “binding in clonal phage ELISA (in words)” value in the assay with syntenin PDZ1‐2 is “both PDZ domains are necessary for binding to this peptide”. Same read-out and setting: with YYWAATGENVYS the entry was “loss of binding in phage ELISAs”.

B1: nectin‐1: cell adhesion protein PVRL1, also called nectin-1 (protein)
chain: QVVQVNDSMYGFIGTDVVLHCSFANPLPSVKITQVTWQKSTNGSKQNVAIYNPSMGVSVLAPYRERVEFLRPSFTDGTIRLSRLELEDEGVYICEFATFPTGNRESQLNLTVMAKPTNWIEGTQAVLRAKKGQDDKVLVATCTSANGKPPSVVSWETRLKGEAEYQEIRNPNGTVTVISRYRLVPSREAHQQSLACIVNYHMDRFKESLTLNVQYEPEVTIEGFDGNWYLQRMDVKLTCKADANPPATEYHWTTLNGSLPKGVEAQNRTLFFKGPINYSLAGTYICEATNPIGTRSGQVEVNITEFPYTPSPPEHGRRAGPVPTAIIGGVAGSILLVLIVVGGIVVALRRRRHTFKGDYSTKKHVYGNGYSKAGIPQHHPPMAQNLQYPDDSDDEKKAGPLGGSSYEEEEEEEEGGGGGERKVGGPHPKYDEDAKRPYFTVDEAEARQDGYGDRTLGYQYDPEQLDLAENMVSQNDGSFISKKEWYV
Regarding B1, the “co-IP of endogenous proteins (in words)” value with syntenin was “confirmed an interaction between the endogenous proteins”.

B2: N-terminal biotinylated nectin-1 C-terminal peptide (peptide)
peptide: Biotin-AENMVSQNDGSFISKKEWYV-OH
SMILES: CC[C@H](C)[C@H](NC(=O)[C@H](Cc1ccccc1)NC(=O)[C@H](CO)NC(=O)CNC(=O)[C@H](CC(=O)O)NC(=O)[C@H](CC(N)=O)NC(=O)[C@H](CCC(N)=O)NC(=O)[C@H](CO)NC(=O)[C@@H](NC(=O)[C@H](CCSC)NC(=O)[C@H](CC(N)=O)NC(=O)[C@H](CCC(=O)O)NC(=O)[C@H](C)NC(=O)CCCC[C@@H]1SC[C@@H]2NC(=O)N[C@@H]21)C(C)C)C(=O)N[C@@H](CO)C(=O)N[C@@H](CCCCN)C(=O)N[C@@H](CCCCN)C(=O)N[C@@H](CCC(=O)O)C(=O)N[C@@H](Cc1c[nH]c2ccccc12)C(=O)N[C@@H](Cc1ccc(O)cc1)C(=O)N[C@H](C(=O)O)C(C)C
The term Kd denotes a measure of binding affinity in units of concentration. Low values mean a tighter complex, high ones a looser complex. In assay [1], B2 gave a Kd of 14 µM.

B3: syntenin: small adaptor protein with PDZ1-2 tandem (protein)
chain: T1 sequence (O00560 1-298)
modifications: left off: GAL4AD, end not stated, kept
With B3, the “Y2H preference (in words)” value in the assay on C‐terminus of nectin‐1 is on record as “preferred nectin‐1 binder; also recorded: favored ligand of the C‐terminus of nectin‐1”. For the same molecule, the “colocalization (in words)” value with nectin‐1 is given as “colocalizes with nectin‐1 at the sites of cell–cell contacts”.
